Measurements of several laboratories.
Protocols differ between the studies behind these lines.
CDK2 with cyclin A2: Cyclin-dependent kinase 2, with cyclin A2 (CDK2, Homo sapiens, UniProt P24941)
ST14: Suppressor of tumorigenicity 14 protein (ST14, Homo sapiens, UniProt Q9Y5Y6)

| Structure (SMILES) | target | observed | mode | method | concentration | quantity | result |
| --- | --- | --- | --- | --- | --- | --- | --- |
| CNC(=O)c1cc(Oc2ccc(NC(=O)Nc3ccc(Cl)c(C(F)(F)F)c3)cc2)ccn1 | CDK2 with cyclin A2 | enzyme activity | inhibitor |  | 200 pM | inhibition | 12.3% |
| CNc1ncc2c(/C=C/C(=O)N3CCC(OC)CC3)nn(Cc3cccc(C(F)(F)F)c3)c2n1 | Tyrosine-protein kinase ZAP-70 (ZAP70, Homo sapiens, UniProt P43403) | enzyme activity | inhibitor | radiometric | 1 µM | remaining activity | 95% |
| Cc1cc([C@@H](C)Nc2ccccc2C(=O)O)c2nc(N3CCC(F)(F)CC3)c(C#N)c(=O)n2c1 | Angiopoietin-1 receptor (TEK, Homo sapiens, UniProt Q02763) | binding |  | competition with immobilised ligand | 1 µM | remaining binding | 60% |
| COc1cc(-c2cncc3c2CN(C)Cc2cc(N4CCNCC4)ccc2-3)cc(OC)c1OC | Protein kinase C eta type (PRKCH, Homo sapiens, UniProt P24723) | enzyme activity | inhibitor |  | 1 µM | remaining activity | 115% |
| N=C(N)NCCC[C@H](NC(=O)[C@H](Cc1cccc2ccccc12)NC(=O)[C@H](Cc1cscn1)NC(=O)CCc1ccccc1)C(=O)c1nc2ccccc2s1 | ST14 | enzyme activity | inhibitor |  | 0.1 µM | remaining activity | 6% |
| C=CC(=O)N1CCC(COCC(=O)N2CCN(c3nc(-c4cnc(N)nc4C(F)F)nc(N4CCOC[C@@H]4C)n3)CC2)CC1 | ALK tyrosine kinase receptor (ALK, Homo sapiens, UniProt Q9UM73, C1156Y) | binding |  | competition with immobilised ligand | 1 µM | remaining binding | 79% |
| CC(=O)Nc1c(N)nc(SCC(=O)NN)[nH]c1=O | CDK2 with cyclin A2 | enzyme activity | inhibitor |  | 1 nM | inhibition | 8.32% |
| N=C(N)NCCC[C@H](NC(=O)[C@@H]1CCCN1C(=O)[C@H](Cc1cscn1)NC(=O)CCc1ccccc1)C(=O)c1nc2ccccc2s1 | ST14 | enzyme activity | inhibitor |  | 0.1 µM | remaining activity | 61% |
| CC(=O)Nc1c(N)nc(SCC(=O)N/N=C/c2ccc([N+](=O)[O-])cc2)[nH]c1=O | CDK2 with cyclin A2 | enzyme activity | inhibitor |  | 1 nM | inhibition | 4.03% |
| CCC[C@H](NC(=O)[C@H](Cc1cscn1)NC(=O)CCc1ccccc1)C(=O)N[C@@H](CCCNC(=N)N)C(=O)c1nc2ccccc2s1 | ST14 | enzyme activity | inhibitor |  | 0.1 µM | remaining activity | 45% |
